The list is not random: actives were taken first. Their share in the collection is about 1.7%.
PfHsp90 yeast 2 – inhibits growth of yeast expressing Plasmodium falciparum Hsp90; S. cerevisiae expressing PfHsp90, BacTiter-Glo ATP, 48 h; yeast lacking PDR1 and PDR3 efflux regulators; 310,000 tested, 0.32% active; AID 504621; inhibition, % at 9.4 µM;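 active means every replicate shows inhibition above about 80%, whatever the replicate mean, limit read from the data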
FN deposition inh – fibronectin deposition inhibition; AH1F fibroblasts, Alexa488-fibronectin deposition fluorescence, overnight; inhibition, % at 12.6 µM; 350,000 tested, 0.086% active;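 active means mean inhibition across replicates of 30% or more, regardless of how many single replicates reach that level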
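Assay system: AH1F fibroblasts assembling fluorescent fibronectin matrix; Amount: 10000 AH1F cells per well; Buffer or medium: DMEM, 2% serum; Probe or stimulus: Alexa488-fibronectin, 24 nM final in well; Doses: single compound dose, delivered by pin transfer; Incubation: 1 h adhesion, overnight exposure; Measured by: fluorescence 485/525 nm; Read-out: fibronectin deposition inhibition.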
Rtt109 Vps75 – C. albicans Rtt109 histone acetyltransferase inhibition; inhibition, % at 34.9 µM; AID 540336; Q5AAJ8; purified Rtt109/Vps75, ThioGlo CoA-SH fluorescence, 4 h; 330,000 tested, 0.16% active;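 active means inhibition of at least 50% in every replicate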
Target sequence (Q5AAJ8 whole entry, looked up): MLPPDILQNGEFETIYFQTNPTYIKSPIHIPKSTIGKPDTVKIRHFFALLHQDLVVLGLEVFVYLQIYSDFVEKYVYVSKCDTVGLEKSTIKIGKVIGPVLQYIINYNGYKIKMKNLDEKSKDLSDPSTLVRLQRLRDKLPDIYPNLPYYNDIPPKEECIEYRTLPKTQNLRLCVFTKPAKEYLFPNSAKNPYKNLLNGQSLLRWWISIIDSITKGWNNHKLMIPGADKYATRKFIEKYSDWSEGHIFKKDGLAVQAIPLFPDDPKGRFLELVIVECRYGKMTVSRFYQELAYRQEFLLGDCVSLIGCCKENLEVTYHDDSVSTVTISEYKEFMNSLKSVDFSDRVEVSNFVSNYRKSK
PglD DTNB – inhibitors of Campylobacter jejuni PglD acetyltransferase; purified PglD enzyme, DTNB colorimetric CoA detection; inhibition, % at 12.5 µM; 360,000 tested, 0.098% active; AID 602405; in the data active means inhibition above about 16%, passing the limit was not always enough
CSC inhib – cancer stem cell inhibition. cancer stem cell-like cells viability, luminescence. inhibition, % at 7.5 µM. 300,000 tested, 1.1% active. AID 2717; in the data active means inhibition above about 75%; tested in HMLE shEcad cells
SKKanGAS inh – blocks kanamycin growth of S. pyogenes SKKanGAS strain | BacTiter-Glo, 6 h | inhibition, % at 7.5 µM | 300,000 tested, 1.3% active | AID 1662;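 active means mean replicate score, as percent of positive control median, at least 50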;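 further: strain carries kanamycin resistance gene driven by streptokinase promoter and grows in 40 µg/ml kanamycin; loss of luminescence reflects streptokinase promoter inhibition or plain growth inhibition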
PglD inh SP – blocks Campylobacter jejuni PglD acetyltransferase activity. Purified C. jejuni PglD, DTNB absorbance 412 nm. inhibition, % at 20 µM. 320 tested, under 10 active. shares compounds with PglD DTNB;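 active means mean inhibition across replicates of at least 20% with every single replicate also at 20% or more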;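 further: initial rate of CoA release by acetyl transfer from AcCoA to the UDP-4-amino sugar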
Numbers stand for hits; n = inactive; x = no result shown.

SMILES | PfHsp90 yeast 2 | FN deposition inh | Rtt109 Vps75 | PglD DTNB | CSC inhib | SKKanGAS inh | PglD inh SP
Cc1nnsc1C(=O)N/N=C/c1ccccc1 | n | n | n | x | n | n | x
Cc1ccccc1OCC(=O)N/N=C/c1cc2ccccc2nc1Cl | n | n | n | 26 | n | n | n
C[C@@H]1CCCCO[C@H](CN(C)C)[C@@H](C)CN([C@H](C)CO)C(=O)c2cc(NC(=O)CCCN(C)C)ccc2O1 | x | n | x | n | x | x | x
Cc1cc(NC(=O)C2CCN(S(=O)(=O)c3cnc[nH]3)CC2)ccc1Br | n | n | n | 28 | n | n | n
C[C@@H]1CN([C@@H](C)CO)C(=O)c2cc(NC(=O)Nc3ccc4c(c3)OCO4)ccc2O[C@@H](C)CCCCO[C@@H]1CN(C)Cc1ccc(C(=O)O)cc1 | x | x | x | n | x | x | x
O=C(CCCOc1ccccc1)Nc1cccc(S(=O)(=O)N2CCOCC2)c1 | n | x | n | 21 | n | x | n
C=C(C)Cn1c2ccc(NC(=O)NCc3ccccc3)cc2c(=O)n1C | x | n | x | 20 | x | x | n
Cc1nn(Cc2ccc(Cl)cc2)c(C)c1NC(=O)c1cc(C(C)C)on1 | n | n | n | n | n | n | x
COc1ccc(NC(=O)c2cc(-c3ccc(F)cc3OC(C)C)n[nH]2)cn1 | x | n | x | n | x | x | x
COC(=O)Nc1ccc(S(=O)(=O)Nc2cc(C(F)(F)F)c[nH]c2=O)cc1 | n | n | n | 31 | n | n | n
O=C(/C=C/c1cccc([N+](=O)[O-])c1)NCc1ccc2c(c1)OCO2 | n | n | n | x | x | n | x
O=C(COc1cccc(Cl)c1)N/N=C\c1cc2ccccc2nc1Cl | n | x | n | n | n | n | x
COc1ccccc1NC(=O)CSc1nnc(C2CCCCC2)n1C | n | x | n | n | n | n | x
c1cncc(CNc2nc(-c3cccnc3)nc3ccccc23)c1 | n | n | n | 24 | n | n | n
O=C(C[C@@H]1CC[C@@H]2[C@H](COC[C@@H](O)CN2C(=O)Nc2ccc(Cl)cc2)O1)N1CCCCC1 | x | n | x | n | x | x | x
CC(C)CC#Cc1ccc2c(c1)O[C@@H](CN(C)C)[C@H](C)CN([C@@H](C)CO)S2(=O)=O | x | n | x | n | x | x | x
O=C(O)/C(=C\c1ccc(Br)cc1)NC(=O)c1cccs1 | n | n | n | 25 | n | n | n
C[C@@H]1CN([C@H](C)CO)C(=O)c2cc(C#CC3CC3)cnc2O[C@H]1CN(C)C(=O)Nc1ccccc1 | x | x | x | n | x | x | x
CCC(=O)N(C)C[C@H]1Oc2cc(C#C[C@@H](C)O)ccc2S(=O)(=O)N([C@H](C)CO)C[C@@H]1C | x | n | x | x | x | x | x
COc1cc(/C=N\NC(=O)c2ccc(C)nc2)ccc1OC(=O)c1cccc(F)c1 | n | n | n | 29 | n | n | n
CCNC(=O)CC1C(=O)N(c2ccccc2)C(=O)N1Cc1ccc(OC)cc1 (stereo not drawn) | x | n | n | 33 | n | n | n
CCN(CC)C(=O)c1ccccc1NC(=O)c1ccccc1 | n | n | n | 29 | n | n | n
CC(C(=O)N1CCCc2c1c(=O)oc1ccc(O)cc21)N1CCc2ccccc2C1 (stereo not drawn) | n | x | n | 23 | n | n | n
CC(C)NC(=O)Nc1cccc2c1O[C@@H](CN(C)C(=O)NC(C)C)[C@@H](C)CN([C@H](C)CO)C2=O | x | x | x | n | x | x | x
CCOc1ccccc1NC(=S)N1CCC(c2nc3ccccc3o2)CC1 | n | n | n | 21 | n | n | n
SMILES | PfHsp90 yeast 2 | FN deposition inh | Rtt109 Vps75 | PglD DTNB | CSC inhib | SKKanGAS inh | PglD inh SP
Cc1cc(C)c2c(NC(N)=S)n[nH]c2n1 | x | x | n | 26 | n | n | n
CCS(=O)(=O)c1ccc(OC)c(N=Nc2ccc(O)c3ncccc23)c1 | n | n | n | x | n | n | x
CS(=O)(=O)Nc1cccc(NC(=O)c2cccc3c(-c4cccnc4)coc23)c1 | x | x | x | 35 | x | x | n
CCCOc1ccc(C(=O)Nc2ccc3c(c2)OCO3)cc1 | n | x | n | n | n | n | x
CN(C)C(=O)[C@H]1[C@H](CO)[C@H]2Cn3c(ccc(C4=CCCCC4)c3=O)[C@@H]1N2C | x | x | x | n | x | x | x
CN1C(=O)C(CC(=O)NC2CCCCC2)SC1=Nc1ccccc1 (stereo not drawn) | n | n | n | 54 | n | n | n
COc1ccc(CNCc2cccc(Cl)c2)cc1 | n | n | n | 30 | n | n | n
Cc1ccc(-c2ccc3c(c2)O[C@@H](CN(C)Cc2ccc(C(=O)O)cc2)[C@H](C)CN([C@@H](C)CO)S3(=O)=O)cc1 | x | x | x | n | x | x | x
Cc1ccc(C(=O)COC(=O)CCCC(=O)Nc2cc(C(F)(F)F)ccc2Cl)cc1C | n | n | n | 24 | x | n | n
O=C(C[C@H]1C[C@H]2c3cc(NC(=O)NC4CCCCC4)ccc3O[C@H]2[C@H](CO)O1)NCC(F)(F)F | x | x | x | n | x | x | x
COc1cc(/C=N/Nc2nnc3c(n2)[nH]c2ccccc23)ccc1O | n | n | n | n | n | n | x
O=C(NCC1CCCO1)[C@@H]1CSC2c3ccccc3C(=O)N21 (stereo partly drawn) | n | x | n | 22 | n | n | n
O=C(CSc1nnc(-c2ccccc2)n1Cc1ccccc1)NNC(=O)c1ccccc1O | n | x | n | n | x | n | x
C[C@@H]1CN([C@@H](C)CO)C(=O)c2cc(NC(=O)Cc3ccccc3)ccc2O[C@@H]1CN(C)C(=O)Nc1cccc2ccccc12 | x | x | x | n | x | x | x
COc1cccc(S(=O)(=O)N[C@H]2C=C[C@H](CC(=O)NCc3ccc(F)cc3)O[C@H]2CO)c1 | x | n | x | n | x | x | x
O=C(CSc1ccccc1)NCCc1ccc(F)cc1 | n | n | n | 76 | n | n | n
Cc1ccc2c(c1)cc(CN(Cc1cccs1)C(=O)c1ccco1)c1nnnn12 | x | n | n | n | n | n | x
COc1ccc(S(=O)(=O)Nc2ccc3c(c2)C(=O)N([C@H](C)CO)C[C@@H](C)[C@H](CN(C)S(=O)(=O)c2cn(C)cn2)OCCCC[C@@H](C)O3)cc1 | x | x | x | n | x | x | x
CC(C)N(C(=O)CSc1nc2ccccc2n1Cc1ccccc1)C(C)C | x | x | n | x | n | n | x
CCN(CC)CC(=O)Nc1sc(C)cc1C(=O)c1ccc(C)cc1 | n | n | n | 22 | n | n | n
Nc1ccc(-c2cnc(-c3ccc(N)cc3)nc2)cc1 | x | x | n | 31 | n | n | n
COc1ccc2c(c1)C(=O)c1ccccc1CO2 | n | x | n | 40 | x | n | n
CC(C(=O)Nc1ccc(Cl)cc1)N(C)Cc1cccs1 (stereo not drawn) | n | n | n | 23 | n | n | n
O=C(C[C@@H]1C[C@@H]2c3cc(NC(=O)Nc4ccccc4F)ccc3O[C@@H]2[C@H](CO)O1)NCc1ccc2c(c1)OCO2 | x | x | x | n | x | x | x
CC(C)Oc1cc(F)ccc1-c1cc(C(=O)Nc2cccc(C(F)(F)F)c2)[nH]n1 | x | n | x | 24 | x | x | n
O=C(NCCCN1CCN(c2cccc(Cl)c2)CC1)c1ccc(N2CCCC2=O)cc1 | n | x | n | 35 | n | n | n
COc1ccc(S(=O)(=O)N2CCN(c3ncccn3)CC2)cc1 | n | n | n | x | n | n | x
COC(=O)NCc1cccc(CNC(=O)OC)c1 | n | x | n | 30 | n | n | n

Compound activity deposited in PubChem BioAssay by Broad Institute.
